ChEMBL document CHEMBL3351553 (J Med Chem, 2014)
In brackets after ≈: the same amount, converted by molar mass.

Tests used:
[1] = tested on: Staphylococcus aureus; experiment: Antimicrobial activity against Staphylococcus aureus UAMS1 incubated for 16 hrs by CLSI based method; type: functional; conditions: UAMS1, 16 h
[2] = molecular target: DNA gyrase (Staphylococcus aureus, UniProt P0A0K8+P20831); experiment: Inhibition of Staphylococcus aureus DNA gyrase assessed as reduction in enzyme-catalyzed supercoiling of relaxed circular pBR322 DNA by agarose gel electrophoresis; type: protein-complex assay
Outline: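 Recombinant S. aureus gyrase kit, 0.5 U enzyme, relaxed pBR322 (250 ng/μL) in 40 mM HEPES·KOH pH 7.6, 10 mM Mg acetate, 10 mM DTT, 2 mM ATP, 500 mM K glutamate, 0.5 mg/mL albumin; 37 °C, 30 min.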

[3] = Inhibition of Staphylococcus aureus topoisomerase 4 assessed as reduction in decatenation of kDNA at 100 to 500 uM by gel electrophoresis method
Outline: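 Compounds were in DMSO, with water or DMSO as vehicle controls. Reactions were stopped with STEB plus chloroform:isoamyl alcohol and run on 1% agarose TAE gels stained with ethidium bromide. IC50 was taken from densitometry against reactions with and without enzyme.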

DNA gyrase, sequence (P0A0K8 whole entry): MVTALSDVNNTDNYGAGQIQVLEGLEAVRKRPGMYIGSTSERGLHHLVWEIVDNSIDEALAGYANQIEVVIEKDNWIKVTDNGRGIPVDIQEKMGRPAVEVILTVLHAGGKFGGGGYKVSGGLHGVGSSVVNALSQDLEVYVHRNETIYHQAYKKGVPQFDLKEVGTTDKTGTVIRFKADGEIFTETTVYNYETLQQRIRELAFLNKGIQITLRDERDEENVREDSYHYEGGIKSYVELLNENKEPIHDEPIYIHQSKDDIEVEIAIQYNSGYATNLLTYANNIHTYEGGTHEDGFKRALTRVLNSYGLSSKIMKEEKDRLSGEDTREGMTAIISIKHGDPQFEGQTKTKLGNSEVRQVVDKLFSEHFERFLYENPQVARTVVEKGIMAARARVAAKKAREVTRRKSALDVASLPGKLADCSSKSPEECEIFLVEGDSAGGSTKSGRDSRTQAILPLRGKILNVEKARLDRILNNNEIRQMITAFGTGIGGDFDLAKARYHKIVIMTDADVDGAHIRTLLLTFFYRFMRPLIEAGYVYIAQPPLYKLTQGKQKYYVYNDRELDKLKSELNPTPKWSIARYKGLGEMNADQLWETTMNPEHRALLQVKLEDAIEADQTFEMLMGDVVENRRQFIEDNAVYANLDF
DNA gyrase, sequence (P20831 whole entry): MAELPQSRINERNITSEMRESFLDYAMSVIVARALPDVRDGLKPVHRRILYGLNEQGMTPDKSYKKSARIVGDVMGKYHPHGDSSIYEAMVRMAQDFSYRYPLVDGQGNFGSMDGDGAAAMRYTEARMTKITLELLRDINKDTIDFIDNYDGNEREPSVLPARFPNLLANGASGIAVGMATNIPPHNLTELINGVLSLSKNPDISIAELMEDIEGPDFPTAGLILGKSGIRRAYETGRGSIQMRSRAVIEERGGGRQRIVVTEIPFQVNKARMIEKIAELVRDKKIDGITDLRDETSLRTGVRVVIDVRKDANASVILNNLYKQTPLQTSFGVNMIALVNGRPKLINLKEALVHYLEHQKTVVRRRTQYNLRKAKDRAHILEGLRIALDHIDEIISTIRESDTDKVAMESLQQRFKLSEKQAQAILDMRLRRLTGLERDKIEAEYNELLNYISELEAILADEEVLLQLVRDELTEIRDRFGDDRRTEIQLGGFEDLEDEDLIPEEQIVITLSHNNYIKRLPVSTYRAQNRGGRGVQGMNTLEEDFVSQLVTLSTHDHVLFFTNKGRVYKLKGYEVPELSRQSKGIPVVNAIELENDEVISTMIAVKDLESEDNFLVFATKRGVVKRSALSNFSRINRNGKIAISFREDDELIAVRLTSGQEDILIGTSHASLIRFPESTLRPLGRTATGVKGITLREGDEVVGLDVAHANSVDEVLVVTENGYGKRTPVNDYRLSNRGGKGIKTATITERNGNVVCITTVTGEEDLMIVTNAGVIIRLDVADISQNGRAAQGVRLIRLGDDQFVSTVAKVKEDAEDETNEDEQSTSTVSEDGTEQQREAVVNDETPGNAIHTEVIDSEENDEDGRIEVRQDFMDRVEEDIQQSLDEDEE

SMILES | MIC [1] [µg/mL] | IC50 [2] [µM] | IC50 [3] [µM]
OC(c1ccccc1)(c1ccccc1)C1CCN(Cc2ccccc2F)CC1 | > 256 |  | 
CC(C)(C)c1ccc(C(O)CCCN2CCC(Cc3ccccc3)CC2)cc1 (stereo not drawn) | > 256 | > 333 | 
CC1(c2ccc(CCN3CCC(C(O)(c4ccccc4)c4ccccc4)CC3)cc2)COC1 | > 256 | > 333 | 
CC(C)(C)c1ccc(C(=O)N2CCC(C(O)(c3ccccc3)c3ccccc3)CC2)cc1 | > 256 | 93 | > 333
O=[N+]([O-])c1ccc(CCN2CCC(C(O)(c3ccccc3)c3ccccc3)CC2)cc1 | 64 (≈ 154 µM) | 263 | > 333
OC(CCCN1CCC(C(O)(c2ccccc2)c2ccccc2)CC1)c1ccc(F)cc1 (stereo not drawn) | 128 (≈ 295 µM) | > 500 | > 333
CC(C)(C)c1ccc(C(O)CCCN2CCN(C(c3ccccc3)c3ccccc3)CC2)cc1 (stereo not drawn) [TRENIZINE] | > 256 |  | 
CC(C)(C)c1ccc(C(O)CCCN2CCC(C(c3ccccc3)c3ccccc3)CC2)cc1 (stereo not drawn) | 8 (≈ 17.6 µM) |  | 
CC(C)(C)c1ccc(C(O)CCCCN2CCC(C(O)(c3ccccc3)c3ccccc3)CC2)cc1 (stereo not drawn) | 16 (≈ 32.9 µM) | 100 | 133
COc1cccc(CN2CCC(C(O)(c3ccccc3)c3ccccc3)CC2)c1 | 128 (≈ 330 µM) |  | 
CC(C)(C)c1ccccc1CCN1CCC(C(O)(c2ccccc2)c2ccccc2)CC1 | 16 (≈ 37.4 µM) |  | 
Cc1cccc(CN2CCC(C(O)(c3ccccc3)c3ccccc3)CC2)c1 | 128 (≈ 345 µM) |  | 
CC(C)(C)c1ccc(CN2CCC(C(O)(c3ccccc3)c3ccccc3)CC2)cc1 |  | 90 | 213
CC(C)(C)c1ccc(C(N)CCCN2CCC(C(O)(c3ccccc3)c3ccccc3)CC2)cc1 (stereo not drawn) | 16 (≈ 34 µM) |  | > 333
CC(C)c1ccc(CN2CCC(C(O)(c3ccccc3)c3ccccc3)CC2)cc1 | 32 (≈ 80.1 µM) |  | 
COC(=O)C(C)(C)c1ccc(C(O)CCCN2CCC(C(O)(c3ccccc3)c3ccccc3)CC2)cc1 (stereo not drawn) | > 256 | > 500 | > 333
Nc1ccc(CCN2CCC(C(O)(c3ccccc3)c3ccccc3)CC2)cc1 | > 256 | 93 | > 333
OC(c1ccccc1)(c1ccccc1)C1CCN(Cc2cccc(C(F)(F)F)c2)CC1 | > 256 |  | 
CC(C)c1ccc(C(O)CCCN2CCC(C(O)(c3ccccc3)c3ccccc3)CC2)cc1 (stereo not drawn) | 32 (≈ 69.9 µM) |  | 273
Cc1ccccc1CN1CCC(C(O)(c2ccccc2)c2ccccc2)CC1 | 128 (≈ 345 µM) |  | 
OC(CCCN1CCC(C(O)(c2ccccc2)c2ccccc2)CC1)c1ccc(Cl)cc1 (stereo not drawn) | 64 (≈ 142 µM) | 133 | > 333
Oc1ccccc1CN1CCC(C(O)(c2ccccc2)c2ccccc2)CC1 | 64 (≈ 171 µM) |  | 
CC(C)(C(=O)O)c1ccc(C(O)CCCN2CCC(C(O)(c3ccccc3)c3ccccc3)CC2)cc1 (stereo not drawn) [FEXOFENADINE] | > 256 | > 500 | > 333

SMILES | MIC [1] [µg/mL] | IC50 [2] [µM] | IC50 [3] [µM]
CC(C)(C)c1ccc(OCCCN2CCC(C(O)(c3ccccc3)c3ccccc3)CC2)cc1 |  | 100 | > 333
COC(=O)c1cccc(CN2CCC(C(O)(c3ccccc3)c3ccccc3)CC2)c1 | > 256 |  | 
CC(C)(C)c1ccc(C(O)CCCN2CCC(C(O)c3ccccc3)CC2)cc1 (stereo not drawn) | > 256 | > 333 | 
CC(C)(C)c1ccc(CCCCN2CCC(C(O)(c3ccccc3)c3ccccc3)CC2)cc1 | 8 (≈ 17.6 µM) | 93 | 320
OC(c1ccccc1)(c1ccccc1)C1CCN(CCc2ccc(-c3ccncc3)cc2)CC1 | 32 (≈ 71.3 µM) | 93 | 227
Cc1ccc(CN2CCC(C(O)(c3ccccc3)c3ccccc3)CC2)cc1 | 128 (≈ 345 µM) |  | 
COc1ccc(C(O)CCCN2CCC(C(O)(c3ccccc3)c3ccccc3)CC2)cc1 (stereo not drawn) | > 256 | > 500 | > 333
OC(c1ccccc1)(c1ccccc1)C1CCN(Cc2ccc(-c3ccco3)cc2)CC1 | 32 (≈ 75.6 µM) |  | 
O=C(O)c1cccc(CN2CCC(C(O)(c3ccccc3)c3ccccc3)CC2)c1 | > 256 |  | 
CC(C)(C)c1ccc(C(=O)CN2CCC(C(O)(c3ccccc3)c3ccccc3)CC2)cc1 | > 256 |  | 247
Oc1ccc(CN2CCC(C(O)(c3ccccc3)c3ccccc3)CC2)cc1 | 128 (≈ 343 µM) |  | 
CC(C)(C)c1ccc(CCN2CCC(C(O)(c3ccccc3)c3ccccc3)CC2)cc1 | 8 (≈ 18.7 µM) | 93 | 147
COC(=O)c1ccccc1CN1CCC(C(O)(c2ccccc2)c2ccccc2)CC1 | > 256 |  | 
COc1ccc(CN2CCC(C(O)(c3ccccc3)c3ccccc3)CC2)cc1 | 128 (≈ 330 µM) |  | 
OC(c1ccccc1)(c1ccccc1)C1CCN(Cc2ccc(-c3ccsc3)cc2)CC1 | 16 (≈ 36.4 µM) |  | 
OC(c1ccccc1)(c1ccccc1)C1CCN(CCc2ccc(-c3ccccc3)cc2)CC1 | 8 (≈ 17.9 µM) | 80 | 133
CC(C)(C)c1ccc(C(=O)CCCN2CCC(C(O)(c3ccccc3)c3ccccc3)CC2)cc1 [TERFENADONE] | 8 (≈ 17 µM) |  | 110
N#Cc1cccc(CN2CCC(C(O)(c3ccccc3)c3ccccc3)CC2)c1 | > 256 |  | 
N#Cc1ccc(CN2CCC(C(O)(c3ccccc3)c3ccccc3)CC2)cc1 | > 256 |  | 
COc1ccccc1CN1CCC(C(O)(c2ccccc2)c2ccccc2)CC1 | 128 (≈ 330 µM) |  | 
OC(CCCN1CCC(C(O)(c2ccccc2)c2ccccc2)CC1)c1ccc(-c2ccccc2)cc1 (stereo not drawn) | 8 (≈ 16.3 µM) | 13 | 100
OC(c1ccccc1)(c1ccccc1)C1CCN(Cc2cccc(F)c2)CC1 | 128 (≈ 341 µM) |  | 
CC(C)(C)c1ccc(C(O)CCN2CCC(C(O)(c3ccccc3)c3ccccc3)CC2)cc1 (stereo not drawn) | 8 (≈ 17.5 µM) | 133 | 333

SMILES | MIC [1] [µg/mL] | IC50 [2] [µM] | IC50 [3] [µM]
CC(C)(C)c1ccc([C@@H](O)CCCN2CCC(C(O)(c3ccccc3)c3ccccc3)CC2)cc1 |  |  | 100
CC(C)(C)c1ccc(C(O)CN2CCC(C(O)(c3ccccc3)c3ccccc3)CC2)cc1 (stereo not drawn) | 16 (≈ 36.1 µM) |  | 100
Oc1cccc(CN2CCC(C(O)(c3ccccc3)c3ccccc3)CC2)c1 | > 256 |  | 
OC(c1ccccc1)(c1ccccc1)C1CCN(Cc2ccc(F)cc2)CC1 | > 256 |  | 
CC(C)(C)c1ccc(CCN2CCC(C(O)(c3ccccc3)c3ccccc3)CC2)cn1 | 64 (≈ 149 µM) | > 333 | 
OC(c1ccccc1)(c1ccccc1)C1CCN(CCc2ccc(F)cc2)CC1 | 128 (≈ 329 µM) | > 333 | 
COC(=O)c1ccc(CN2CCC(C(O)(c3ccccc3)c3ccccc3)CC2)cc1 | > 256 |  | 
CC(C)(C)c1ccc([C@H](O)CCCN2CCC(C(O)(c3ccccc3)c3ccccc3)CC2)cc1 [R-TERFENADINE] |  |  | 110
CC(C)(C)c1cccc(CN2CCC(C(O)(c3ccccc3)c3ccccc3)CC2)c1 | 32 (≈ 77.4 µM) |  | 
OC(c1ccccc1)(c1ccccc1)C1CCN(Cc2cccc(-c3ccccc3)c2)CC1 | 64 (≈ 148 µM) |  | 
O=C(O)c1ccccc1CN1CCC(C(O)(c2ccccc2)c2ccccc2)CC1 | > 256 |  | 
CN(C)c1ccc(CCN2CCC(C(O)(c3ccccc3)c3ccccc3)CC2)cc1 | > 256 | > 333 | 
OC(c1ccccc1)(c1ccccc1)C1CCN(Cc2ccc(-c3ccoc3)cc2)CC1 | 32 (≈ 75.6 µM) |  | 
CC(C)(C)c1ccccc1CN1CCC(C(O)(c2ccccc2)c2ccccc2)CC1 | > 256 |  | 
OC(c1ccccc1)(c1ccccc1)C1CCN(Cc2ccccc2-c2ccccc2)CC1 | > 256 |  | 
O=C(O)c1ccc(CN2CCC(C(O)(c3ccccc3)c3ccccc3)CC2)cc1 | > 256 |  | 
OC(c1ccccc1)(c1ccccc1)C1CCN(Cc2ccccc2C(F)(F)F)CC1 | > 256 |  | 
COc1ccc(CCN2CCC(C(O)(c3ccccc3)c3ccccc3)CC2)cc1 | > 256 | > 333 | 
OC(c1ccccc1)(c1ccccc1)C1CCN(Cc2ccc(-n3cccc3)cc2)CC1 | 32 (≈ 75.7 µM) |  | 
OC(c1ccccc1)(c1ccccc1)C1CCN(Cc2ccc(C(F)(F)F)cc2)CC1 | > 256 |  | 
N#Cc1ccccc1CN1CCC(C(O)(c2ccccc2)c2ccccc2)CC1 | > 256 |  | 
CC(C)(C)c1ccc(C(O)CCCN2CCC(=C(c3ccccc3)c3ccccc3)CC2)cc1 (stereo not drawn) | > 256 |  | 
OC(c1ccccc1)(c1ccccc1)C1CCN(Cc2ccc(-c3cccs3)cc2)CC1 | 32 (≈ 72.8 µM) |  | 
